Where a SMILES comes first, the peptide text is derived from it. [ ]: non-standard residue; d: D form. The star is where a group is joined. ξ: configuration not given here. Boc = CC(C)(C)OC(=O)*; ξOrn = NCCCC(N)C(=O)O; OtBu = CC(C)(C)O*; Sar = CNCC(=O)O
Legend:
Plasmodium berghei [1] = test: Antimalarial activity against schizonts of chloroquine-sensitive Plasmodium berghei ANKA 2.34 assessed as chemosuppression of schizont numbers at 200 uM after 16 hrs relative to control; format: functional
How it was run: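 Peptides in PBS with 0.1% DMSO and 5% ethanol were incubated with P. berghei cultures for 16 h at 37 °C, with chloroquine as positive control. Schizonts per 2000 erythrocytes were counted on smears from 0.5 mL culture samples, in duplicate and averaged. Reduction in schizont number is expressed against drug-free control cultures.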

Plasmodium berghei [2] = test: Antimalarial activity against schizonts of chloroquine-sensitive Plasmodium berghei ANKA 2.34 after 16 hrs; format: functional, organism-based; conditions: ANKA 2.34, 16 h
How it was run: (§1)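 P. berghei cultures were exposed to peptides in PBS with 0.1% DMSO and 5% ethanol for 16 h at 37 °C, with chloroquine as positive control. Smears were made from 0.5 mL culture samples and schizonts counted per 2000 erythrocytes. Four concentrations were each run in duplicate and averaged. IC50 is the concentration giving 50% fewer schizonts than drug-free controls, extrapolated from the concentration–response curve.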

Plasmodium berghei [3] = test: Antimalarial activity against Plasmodium berghei; format: functional, organism-based; how it was run: as §1

IC50 (Plasmodium berghei [2]) | IC50 (Plasmodium berghei [3]) | Compound | Activity (Plasmodium berghei [1])
4.26 µM |  | O=C1CNC(=O)[C@H](Cc2ccccc2)N1 | 70.37%
123 µM |  | O=C(NCCC[C@@H]1NC(=O)[C@H](Cc2ccccc2)NC1=O)OCc1ccccc1 | 72.93%
2.26 µM |  | CN1CC(=O)N[C@@H](Cc2ccccc2)C1=O | 83.76%
164 µM |  | CC(C)(C)OC(=O)NCC(=O)N[C@@H](Cc1ccccc1)C(=O)OC(C)(C)C (Boc-Gly-Phe-OtBu) | 54.26%
3.16 µM |  | CC(C)[C@H](NC(=O)CNC(=O)OC(C)(C)C)C(=O)OC(C)(C)C (Boc-Gly-Val-OtBu) | 59.55%
3.38 µM |  | CN(CC(=O)OC(C)(C)C)C(=O)[C@H](Cc1ccccc1)NC(=O)OC(C)(C)C (Boc-Phe-[Sar]-OtBu) | 79.41%
 | 2.5 µM | NCCCC(NC(=O)[C@H](Cc1ccccc1)NC(=O)C(CCCN)NC(=O)[C@@H](N)Cc1ccccc1)C(=O)O (stereo not given in full) (H-F[ξOrn]F[ξOrn]-OH) | 
0.06 µM |  | CCN(CC)CCCC(C)Nc1ccnc2cc(Cl)ccc12 (stereo not given) [CHLOROQUINE] | 100%

The remaining lines, values behind:

Compound | IC50 (Plasmodium berghei [2]) | IC50 (Plasmodium berghei [3]) | Activity (Plasmodium berghei [1])
O=C1N[C@@H](Cc2ccccc2)C(=O)N[C@H]1Cc1ccccc1 | 2.54 µM |  | 84.33%
CC(C)(C)OC(=O)N[C@@H](CCCNC(=O)OCc1ccccc1)C(=O)N[C@@H](Cc1ccccc1)C(=O)OC(C)(C)C | > 200 µM |  | 35.29%
COC(=O)[C@H](Cc1ccccc1)NC(=O)[C@H](CCCNC(=O)OCc1ccccc1)NC(=O)OC(C)(C)C | > 200 µM |  | 40%
CC(C)[C@H](NC(=O)[C@H](CCCNC(=O)OCc1ccccc1)NC(=O)OC(C)(C)C)C(=O)OC(C)(C)C | 33.9 µM |  | 55.73%
COC(=O)[C@@H](NC(=O)[C@@H](CCCNC(=O)OCc1ccccc1)NC(=O)OC(C)(C)C)C(C)C | 3.05 µM |  | 57.2%
CC(C)[C@H](NC(=O)[C@@H](CCCNC(=O)OCc1ccccc1)NC(=O)OC(C)(C)C)C(=O)OC(C)(C)C | 2.78 µM |  | 72.64%
CC(C)[C@@H]1NC(=O)[C@H](CCCNC(=O)OCc2ccccc2)NC1=O | 66 µM |  | 69.23%
CC(C)[C@@H]1NC(=O)[C@@H](CCCNC(=O)OCc2ccccc2)NC1=O | 3.09 µM |  | 70.08%
CC(C)[C@@H]1NC(=O)[C@H](CCCCNC(=O)OCc2ccccc2)NC1=O | 3.12 µM |  | 79.2%
CC(C)[C@@H]1NC(=O)[C@H](C(C)C)NC1=O | 2.45 µM |  | 87.18%
CC(C)[C@@H]1NC(=O)CNC1=O | 3.23 µM |  | 88.03%
CC(C)[C@@H]1NC(=O)[C@H](Cc2ccccc2)NC1=O | 3.89 µM |  | 61.07%
CC(C)(C)OC(=O)N[C@@H](Cc1ccccc1)C(=O)N[C@@H](Cc1ccccc1)C(=O)OC(C)(C)C (Boc-Phe-Phe-OtBu) | 112 µM |  | 55.73%
CC(C)[C@H](NC(=O)[C@H](Cc1ccccc1)NC(=O)OC(C)(C)C)C(=O)OC(C)(C)C (Boc-Phe-Val-OtBu) | 3.23 µM |  | 77.94%
COC(=O)CN(C)C(=O)[C@H](Cc1ccccc1)NC(=O)OC(C)(C)C (Boc-Phe-[Sar]-OMe) | 3.63 µM |  | 79.41%
CC(C)[C@H](NC(=O)OC(C)(C)C)C(=O)N[C@@H](Cc1ccccc1)C(=O)OC(C)(C)C (Boc-Val-Phe-OtBu) | 7.07 µM |  | 73.08%
CC(C)[C@H](NC(=O)OC(C)(C)C)C(=O)N[C@H](C(=O)OC(C)(C)C)C(C)C (Boc-Val-Val-OtBu) | 2.81 µM |  | 77.64%
NCCCC[C@H](N)C(=O)N[C@@H](Cc1ccccc1)C(=O)N[C@@H](Cc1ccccc1)C(=O)NC(CCCN)C(=O)O (stereo not given in full) (H-KFF[ξOrn]-OH) |  | 2.5 µM | 
